In ChEMBL document CHEMBL1909630, “Azaxanthene based selective glucocorticoid receptor modulators: design, synthesis, and pharmacological evaluation of (S)-4-(5-(1-((1,3,4-thiadiazol-2-yl)amino)-2-methyl-1-oxopropan-2-yl)-5H-chromeno[2,3-b]pyridin-2-yl)-2-fluoro-N,N-dimethylbenzamide (BMS-776532) and its methylene homologue …” (J Med Chem, 2011):
Active and inactive are the calls of the source. No cut-off for these calls is given here.

What was measured:
[1] = molecular target: T1, Progesterone receptor (Homo sapiens, UniProt P06401); experiment: Displacement of fluorescently labeled ligand from progesterone receptor by fluorescence polarization assay
T1 sequence (P06401 whole entry): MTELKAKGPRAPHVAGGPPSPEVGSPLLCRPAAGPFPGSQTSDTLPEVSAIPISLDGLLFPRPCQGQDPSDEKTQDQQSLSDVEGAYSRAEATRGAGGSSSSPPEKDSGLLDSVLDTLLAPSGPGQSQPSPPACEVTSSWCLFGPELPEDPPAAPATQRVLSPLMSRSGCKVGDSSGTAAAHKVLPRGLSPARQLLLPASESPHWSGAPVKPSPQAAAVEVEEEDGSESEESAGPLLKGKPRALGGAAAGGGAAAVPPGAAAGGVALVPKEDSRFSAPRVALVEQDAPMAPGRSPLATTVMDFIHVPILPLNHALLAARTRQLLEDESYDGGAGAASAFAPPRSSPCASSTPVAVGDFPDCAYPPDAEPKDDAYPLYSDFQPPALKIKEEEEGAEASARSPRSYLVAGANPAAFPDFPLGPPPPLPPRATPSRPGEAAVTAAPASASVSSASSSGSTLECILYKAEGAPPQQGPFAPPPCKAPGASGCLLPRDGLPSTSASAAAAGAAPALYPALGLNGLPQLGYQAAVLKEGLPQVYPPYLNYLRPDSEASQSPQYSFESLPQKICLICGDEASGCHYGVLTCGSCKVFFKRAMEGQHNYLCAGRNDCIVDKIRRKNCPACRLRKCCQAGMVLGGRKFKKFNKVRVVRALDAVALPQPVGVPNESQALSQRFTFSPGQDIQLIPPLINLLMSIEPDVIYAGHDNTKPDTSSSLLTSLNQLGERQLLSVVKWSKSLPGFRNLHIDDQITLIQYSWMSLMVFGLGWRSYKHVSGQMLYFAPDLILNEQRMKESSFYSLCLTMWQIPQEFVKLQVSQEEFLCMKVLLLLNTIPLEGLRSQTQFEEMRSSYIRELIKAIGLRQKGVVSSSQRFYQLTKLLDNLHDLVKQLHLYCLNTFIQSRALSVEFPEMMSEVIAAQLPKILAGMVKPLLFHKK

[2] = molecular target: T2, Glucocorticoid receptor (Homo sapiens, UniProt P04150); experiment: Transrepression activity at glucocorticoid receptor alpha in phorbol myristate acetate-stimulated human A549 cells assessed as inhibition of AP1 response element by luciferase reporter gene assay; format: cell-based
T2 sequence (P04150 whole entry): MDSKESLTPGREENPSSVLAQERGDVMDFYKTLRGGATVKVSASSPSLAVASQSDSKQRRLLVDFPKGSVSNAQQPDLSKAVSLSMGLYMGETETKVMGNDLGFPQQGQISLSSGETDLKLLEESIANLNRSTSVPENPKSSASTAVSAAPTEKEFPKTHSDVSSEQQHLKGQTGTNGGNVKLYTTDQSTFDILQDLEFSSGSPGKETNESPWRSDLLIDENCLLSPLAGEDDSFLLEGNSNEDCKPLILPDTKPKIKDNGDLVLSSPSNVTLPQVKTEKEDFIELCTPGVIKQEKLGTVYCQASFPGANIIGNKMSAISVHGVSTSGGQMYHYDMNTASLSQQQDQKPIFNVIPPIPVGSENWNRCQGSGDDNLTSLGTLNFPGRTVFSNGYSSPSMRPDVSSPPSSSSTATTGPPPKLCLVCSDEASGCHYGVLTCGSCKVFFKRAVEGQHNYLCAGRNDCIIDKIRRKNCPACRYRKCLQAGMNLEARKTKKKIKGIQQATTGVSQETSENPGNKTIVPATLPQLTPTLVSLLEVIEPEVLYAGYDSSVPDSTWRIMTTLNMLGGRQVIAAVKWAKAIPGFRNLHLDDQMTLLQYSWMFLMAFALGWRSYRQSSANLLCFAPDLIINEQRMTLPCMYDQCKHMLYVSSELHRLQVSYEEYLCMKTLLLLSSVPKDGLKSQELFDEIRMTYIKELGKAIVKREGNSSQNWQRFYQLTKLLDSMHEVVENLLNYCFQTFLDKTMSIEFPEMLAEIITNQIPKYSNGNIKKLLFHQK

[3] = molecular target: T2, Glucocorticoid receptor; experiment: Transrepression activity at glucocorticoid receptor alpha in IL-1beta-stimulated human A549 cells assessed as inhibition of NFkappaB-dependent E-selectin transcription by luciferase reporter gene assay; format: cell-based
[4] = molecular target: T2, Glucocorticoid receptor; experiment: Transactivation activity at glucocorticoid receptor alpha human 13D3/Huh7 cells assessed as induction of TAT activity after 4 hrs by spectrophotometry; format: cell-based, Huh-7
[5] = tested on: MG-63; experiment: Induction of glutamine synthase expression in human MG63 cells after overnight incubation by spectrophotometry relative to prednisolone; format: cell-based
[6] = tested on: Blood; experiment: Antiinflammatory activity in human whole blood assessed as inhibition of LPS-induced TNFalpha production after overnight incubation by ELISA relative to Dexamethasone; format: functional
Outline: (§1)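 Whole blood from two donors per experiment was collected into ACD-A. Compounds were added and the blood was incubated about 20 h at 37 °C under 5% CO2. Blood was then stimulated for 5 h with LPS (final 100 ng/mL, for TNFα) or IL-1β (final 10 ng/mL, for IL-8). Plasma TNFα or IL-8 was measured by ELISA. Efficacy was expressed as % of dexamethasone, and values are means of at least two experiments.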

[7] = tested on: Blood; experiment: Antiinflammatory activity in human whole blood assessed as inhibition of IL-1beta-induced IL-8 production after overnight incubation by ELISA; format: functional, tissue-based; outline: as §1
[8] = Tmax in Sprague-Dawley rat at 10 mg/kg, po; format: ADME, organism-based; parameters: dose 10 mg/kg, route oral; conditions: in vivo
Outline: (§2)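 Male Sprague-Dawley rats received a single intravenous (1 mg/kg) or oral (10 or 50 mg/kg) dose. Plasma pharmacokinetic parameters were derived from these profiles.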

[9] = Tmax in Sprague-Dawley rat at 50 mg/kg, po; format: ADME, organism-based; parameters: dose 50 mg/kg, route oral; conditions: in vivo; outline: as §2
[10] = AUC in Sprague-Dawley rat at 1 mg/kg, iv; format: ADME, organism-based; parameters: dose 1 mg/kg, route intravenous; conditions: plasma; outline: as §2
[11] = Clearance in Sprague-Dawley rat at 1 mg/kg, iv; format: ADME, organism-based; parameters: dose 1 mg/kg, route intravenous; conditions: in vivo; outline: as §2
[12] = tested on: Rattus norvegicus; experiment: Antiinflammatory activity in po dosed Freund's complete adjuvant-induced Lewis rat arthritis model assessed as reduction in onset of arthritis; format: functional, organism-based
Outline: (§3)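 Male Lewis rats were inoculated with Mycobacterium butyricum in incomplete Freund's adjuvant. Oral dosing was daily and preventative, running from day 0 to day 21. Onset and progression of arthritis were followed, and ED50 was estimated from the dose response.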

[13] = tested on: Rattus norvegicus; experiment: Antiinflammatory activity in Freund's complete adjuvant-induced Lewis rat arthritis model assessed as reduction in paw swelling at 50 mg/kg/day, po qd for 21 days; format: functional, organism-based; outline: as §3
[14] = tested on: Rattus norvegicus; experiment: Antiinflammatory activity in po dosed Freund's complete adjuvant-induced Lewis rat arthritis model assessed as reduction in paw swelling administered once daily for 21 days; format: functional; conditions: 504 h; outline: as §3
[15] = tested on: Rattus norvegicus; experiment: Antiinflammatory activity in Freund's complete adjuvant-induced Lewis rat arthritis model assessed as reduction in paw swelling at 25 mg/kg/day, po qd for 21 days; format: functional, organism-based; outline: as §3

Row | Compound | Ki [1] | EC50 [2] | EC50 [3] | EC50 [4] | Emax [5] | Imax [6] | EC50 [7] | Tmax [8] | Tmax [9] | AUC [10] | clearance [11] | Activity [12] | Activity [13] | ED50 [14] | Activity [15]
1 | CN(C)C(=O)c1ccc(-c2ccc3c(n2)Oc2ccccc2[C@H]3C(C)(C)C(=O)Nc2nncs2)cc1F | 1530 nM | 33.2 nM | 33.8 nM | 150 nM | 33% | 83% | 1140 nM | 1.3 h | 1.7 h | 342 ng·h/mL | 49.5 mL/min/kg | Dose-dependent effect | Active | 17 mg/kg | –
2 | CCN(C)C(=O)c1ccc(-c2ccc3c(n2)Oc2ccccc2[C@@H]3C(C)(C)C(=O)Nc2nncs2)cc1F | 1830 nM | 17.7 nM | 6.89 nM | 88 nM | 53% | 91% | 628 nM | 1 h | 3.3 h | 526 ng·h/mL | 34 mL/min/kg | Dose-dependent effect | – | 8 mg/kg | Active
